Values after ≈ are worked out from the molar mass of the structure shown. Like-named read-outs stand apart in the source and are kept apart here.
Key:
[1] = system: Collagenase type V from Clostridium histolyticum; assay: Collagenase inhibition assay; format: biochemical; conditions: for IC50: incubation 37°C 10 min, reaction monitored 30 min; for inhibition rate: initial concentration 50 μg/mL
Procedure, shortened: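 Clostridium histolyticum collagenase (100 μg/mL initial) in 10 mM Tris-HCl pH 7.3 preincubated 10 min with test compound (1% DMSO final). MCA-Pro-Leu-Ala-Nva-DNP-Dap-Ala-Arg-NH2 (55.55 μg/mL initial) then added. Fluorescence ex 320/em 400 nm read at endpoint, or every 5 min over 30 min for AUC. Serial dilutions in triplicate, blank per concentration, % inhibition versus buffer control. Km by Lineweaver-Burk, substrate 4.17–166.67 μg/mL initial.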

collagenase = conditions: cited from earlier work

For “MCA-Pro-Leu-Ala-Nva-DNP-Dap-Ala-Arg-NH2 [MMP-2 fluorogenic substrate]”, the “maximum velocity (Vmax)” value ([1]; Lineweaver Burk plot, enzyme 100 μg/mL (initial)) was 212.76 µmol/min, the Km ([1]; read-out: Km (final), Lineweaver Burk plot, final concentration) was 12.9 µM and the Km ([1]; read-out: Michaelis Menten constant (Km), Lineweaver Burk plot, enzyme 100 μg/mL (initial), initial substrate concentration) was 51.7 µM.
In the case of c1cnc2c(c1)ccc1cccnc12 [1,10-phenanthroline], the IC50 ([1]; final concentration) is given as 42.86 µg/mL, the IC50 ([1]; mean ± SD (n=3)) is given as 238 ± 3.4 µM and the “IC50 described in literature” value (collagenase; ref [16]) is given as 70.4 µg/mL (≈ 391 µM).
In the case of O=C(O[C@@H]1Cc2c(O)cc(O)cc2O[C@@H]1c1cc(O)c(O)c(O)c1)c1cc(O)c(O)c(O)c1 [epigallocatechingallate], the IC50 (collagenase; ref [15]) is listed as 114 µg/mL (≈ 249 µM).
For COC1=C(NCC(=O)O)CC(O)(CO)CC1=N[C@H](C(=O)O)[C@@H](C)O (stereo partly shown) [porphyra], the IC50 ([1]; final concentration) was 37.73 µg/mL and the IC50 ([1]; mean ± SD (n=3)) was 106 ± 2.3 µM.
With COC1=C(NCC(=O)O)CC(O)(CO)CC1=N (stereo not shown) [palythine] the IC50 ([1]; final concentration) was 38.82 µg/mL and the IC50 ([1]; mean ± SD (n=3)) was 159 ± 3.2 µM.
In the case of CC(C)C[C@H](NP(=O)(O)O[C@@H]1O[C@@H](C)[C@H](O)[C@@H](O)[C@H]1O)C(=O)N[C@@H](Cc1c[nH]c2ccccc12)C(=O)O [phosphoramidon], the “IC50, kinetic reading mode (AUC)” value ([1]; AUC 0-30 min, n=3) is reported as 11.95 μg/mL ± 1.28, the “IC50, endpoint reading mode” value ([1]; endpoint reading at 30 min, n=3) is reported as 11.07 μg/mL ± 0.95 and the IC50 ([1]; mean ± SD (n=3)) is reported as 18.8 ± 1.6 µM. The inhibition rate ([1]; reaction temperature 30°C) was 53.4%, the inhibition rate ([1]; reaction temperature 37°C) was 53.4% and the inhibition rate ([1]; room temperature (RT)) was 49.1%.
With COC1=C(NCC(=O)O)C[C@@](O)(CO)C/C1=N\[C@@H](CO)C(=O)O [shinorine] the IC50 ([1]; final concentration) was 34.42 µg/mL and the IC50 ([1]; mean ± SD (n=3)) was 104 ± 3.7 µM.
